# Results: paper PMC6210075 (ACS Omega, 2018)
# Tests used:
# human FAAH = molecular target: T1, human FAAH (Homo sapiens, UniProt O00519); test: FAAH fluorescent inhibition assay; type: biochemical
# T1 sequence (O00519 1-579): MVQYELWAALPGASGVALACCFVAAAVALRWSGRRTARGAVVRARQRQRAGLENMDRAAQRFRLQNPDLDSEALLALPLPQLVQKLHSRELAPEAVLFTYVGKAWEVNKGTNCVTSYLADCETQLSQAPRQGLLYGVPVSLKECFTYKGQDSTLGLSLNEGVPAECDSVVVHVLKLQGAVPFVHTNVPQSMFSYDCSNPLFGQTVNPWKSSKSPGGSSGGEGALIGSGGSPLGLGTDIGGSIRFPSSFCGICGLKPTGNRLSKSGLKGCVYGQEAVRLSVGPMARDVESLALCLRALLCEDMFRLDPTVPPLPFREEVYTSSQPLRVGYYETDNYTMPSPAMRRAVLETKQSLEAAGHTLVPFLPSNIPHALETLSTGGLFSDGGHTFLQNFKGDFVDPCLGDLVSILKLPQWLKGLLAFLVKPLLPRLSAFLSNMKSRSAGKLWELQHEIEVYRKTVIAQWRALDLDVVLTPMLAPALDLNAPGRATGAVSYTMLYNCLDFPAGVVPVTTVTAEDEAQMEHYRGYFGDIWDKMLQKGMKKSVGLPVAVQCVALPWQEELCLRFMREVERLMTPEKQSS
# rat sEH = molecular target: T2, rat sEH (Rattus norvegicus, UniProt P80299); test: sEH fluorescent inhibition assay, recombinant rat sEH; type: biochemical
# T2 sequence (P80299 1-554): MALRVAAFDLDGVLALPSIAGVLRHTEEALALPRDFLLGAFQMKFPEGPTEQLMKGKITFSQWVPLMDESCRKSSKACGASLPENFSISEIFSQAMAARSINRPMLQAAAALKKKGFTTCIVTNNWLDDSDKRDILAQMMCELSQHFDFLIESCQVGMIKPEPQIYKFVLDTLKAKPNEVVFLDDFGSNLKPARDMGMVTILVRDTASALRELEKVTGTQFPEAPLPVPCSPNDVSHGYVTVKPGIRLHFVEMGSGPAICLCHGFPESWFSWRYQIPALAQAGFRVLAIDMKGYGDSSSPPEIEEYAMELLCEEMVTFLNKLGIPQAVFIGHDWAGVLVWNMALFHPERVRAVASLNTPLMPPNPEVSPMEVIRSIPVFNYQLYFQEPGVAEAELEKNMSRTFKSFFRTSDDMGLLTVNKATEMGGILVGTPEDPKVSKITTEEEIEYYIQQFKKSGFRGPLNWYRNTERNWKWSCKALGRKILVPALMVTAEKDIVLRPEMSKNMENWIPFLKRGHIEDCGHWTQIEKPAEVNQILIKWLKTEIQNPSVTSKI
# mouse FAAH = molecular target: T3, mouse FAAH (Mus musculus, UniProt O08914); test: FAAH fluorescent inhibition assay, mouse crude tissue homogenate; type: biochemical; details: FAAH IC50 (5 min pre-incubation)
# T3 sequence (O08914 1-579): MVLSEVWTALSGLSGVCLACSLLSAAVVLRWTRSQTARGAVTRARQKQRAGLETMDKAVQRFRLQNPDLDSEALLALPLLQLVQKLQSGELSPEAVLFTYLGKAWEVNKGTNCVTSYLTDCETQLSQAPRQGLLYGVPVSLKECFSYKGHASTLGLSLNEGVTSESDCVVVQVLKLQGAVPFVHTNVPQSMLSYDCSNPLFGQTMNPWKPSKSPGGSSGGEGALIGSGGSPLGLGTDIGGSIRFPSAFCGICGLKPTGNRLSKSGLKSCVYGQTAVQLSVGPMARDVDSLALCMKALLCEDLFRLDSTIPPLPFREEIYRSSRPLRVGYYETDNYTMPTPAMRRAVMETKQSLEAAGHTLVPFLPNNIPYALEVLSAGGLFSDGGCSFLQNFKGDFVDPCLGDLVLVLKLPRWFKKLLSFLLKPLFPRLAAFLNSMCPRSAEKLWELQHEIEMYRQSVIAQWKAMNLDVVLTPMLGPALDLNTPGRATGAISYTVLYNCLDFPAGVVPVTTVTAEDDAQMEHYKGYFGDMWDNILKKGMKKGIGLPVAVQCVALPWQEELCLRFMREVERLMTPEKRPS
# [1] = Cassette dosing pharmacokinetics in mice; type: in vivo; details: male, Swiss Webster, mouse, whole blood, po, 1 mg/kg
# Summary of the method: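 Test compounds were given as a cassette cocktail at 1 mg/kg each, p.o. in PEG300, to groups of 4 rats or 4 mice. Blood was taken by tail vein at set intervals and group averages were used.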
# serine hydrolases = molecular target: T4, serine hydrolases (Mus musculus, UniProt O08914); test: Activity-based protein profiling; type: biochemical; details: mouse brain tissue homogenate, inhibitor 20 µM
# T4 sequence (O08914 1-579): T3 sequence (O08914 1-579)
# sEH = molecular target: T5, sEH (Mus musculus, UniProt P34914); test: In vivo target engagement: residual sEH activity; details: mice, 1 mg/kg i.p. in DMSO, 4 h after dosing
# T5 sequence (P34914 1-554): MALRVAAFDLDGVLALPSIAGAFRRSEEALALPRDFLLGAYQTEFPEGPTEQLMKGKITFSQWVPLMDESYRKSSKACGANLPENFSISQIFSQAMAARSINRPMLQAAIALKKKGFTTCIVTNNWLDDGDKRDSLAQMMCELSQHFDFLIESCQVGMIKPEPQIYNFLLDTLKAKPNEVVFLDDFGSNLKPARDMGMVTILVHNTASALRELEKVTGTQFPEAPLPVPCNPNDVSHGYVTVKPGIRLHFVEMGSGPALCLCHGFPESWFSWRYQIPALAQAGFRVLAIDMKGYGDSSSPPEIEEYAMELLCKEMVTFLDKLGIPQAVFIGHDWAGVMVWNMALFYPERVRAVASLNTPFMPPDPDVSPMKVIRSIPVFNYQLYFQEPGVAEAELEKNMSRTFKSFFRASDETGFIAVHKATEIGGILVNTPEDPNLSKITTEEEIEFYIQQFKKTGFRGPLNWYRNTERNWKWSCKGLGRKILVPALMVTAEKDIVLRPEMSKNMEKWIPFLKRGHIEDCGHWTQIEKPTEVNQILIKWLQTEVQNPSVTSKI
SMILES,difference in potency on FAAH (human FAAH; compared to 11) [fold],IC50 (rat sEH) [nM],IC50 (mouse FAAH) [nM],AUC [1] [µM·h],Cmax [1] [nM],intensity of the FAAH band (ABPP) (serine hydrolases),IC50 (human FAAH) [nM],"residual brain sEH activity, % of control (sEH) [%]"
O=C(Nc1ccc(C(F)(F)F)cc1F)N1CCC(Cc2cccc(Oc3ccc(C(F)(F)F)cn3)c2)CC1 [compound 18],< 3,240,> 10000,0.41,37,does not appear to fully inhibit the band corresponding to FAAH,,
"O=C(Nc1cccnc1)N1CCC(Cc2cccc(Oc3ccc(C(F)(F)F)cn3)c2)CC1 [PF-3845, reference compound]",,,,,,reduced,0.65,63 ± 14
